Measured values from ChEMBL document CHEMBL4706570, “Structure-activity relationship studies and bioactivity evaluation of 1,2,3-triazole containing analogues as a selective sphingosine kinase-2 inhibitors” (Eur J Med Chem, 2020).
Calls of active or inactive are those of the source. No cut-off for these calls is given here.

Columns and labels:
[1] = test system: U-251; experiment: Cytotoxicity against human U-251MG cells assessed as reduction in cell viability at 125 uM incubated for 24 hrs by Hoechst 33258 and PI staining based imaging analysis; format: functional
Summary of the method: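 U-251 MG glioblastoma cells grown in RPMI-1640 with 10% FBS, 1 mM sodium pyruvate and 1x Pen-Strep at 37 °C, 5% CO2. Seeded at 3000 cells/well, left about 16 h, then medium replaced with fresh medium containing 125 µM compound for 24 h. Stained with Hoechst 33258 for total cells and propidium iodide for apoptotic cells. Triplicate, S.E. reported.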

[2] = molecular target: T1, Sphingosine kinase 2 (Homo sapiens) (UniProt Q9NRA0); experiment: Inhibition of recombinant human N-terminal His-tagged SphK2 (2 to 654 residues) expressed in baculovirus infected Sf21 cells at 125 uM using d-erythro-sphingosine as substrate incubated for 1 hr by ADP-Glo assay relative to control
T1 sequence (whole entry): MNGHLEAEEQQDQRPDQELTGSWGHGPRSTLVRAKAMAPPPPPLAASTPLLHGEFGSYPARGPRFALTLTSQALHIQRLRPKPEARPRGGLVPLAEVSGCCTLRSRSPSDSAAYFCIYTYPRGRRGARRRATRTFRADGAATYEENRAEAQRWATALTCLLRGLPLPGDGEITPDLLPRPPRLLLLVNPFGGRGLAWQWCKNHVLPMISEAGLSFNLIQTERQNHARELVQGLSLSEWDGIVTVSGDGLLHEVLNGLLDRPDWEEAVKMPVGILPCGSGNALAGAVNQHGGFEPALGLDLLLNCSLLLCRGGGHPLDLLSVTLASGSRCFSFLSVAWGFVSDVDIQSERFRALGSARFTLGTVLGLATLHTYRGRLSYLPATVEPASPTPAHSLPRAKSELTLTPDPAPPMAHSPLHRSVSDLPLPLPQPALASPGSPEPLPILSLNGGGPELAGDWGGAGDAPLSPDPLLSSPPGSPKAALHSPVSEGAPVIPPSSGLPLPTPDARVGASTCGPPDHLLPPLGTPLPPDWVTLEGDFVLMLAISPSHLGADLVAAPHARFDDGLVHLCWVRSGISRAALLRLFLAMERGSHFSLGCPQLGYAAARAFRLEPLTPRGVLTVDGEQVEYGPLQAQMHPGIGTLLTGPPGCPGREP

[3] = molecular target: T2, Sphingosine kinase 2 (Homo sapiens, UniProt Q9NRA0); experiment: Inhibition of recombinant human Flag-tagged SphK2 transfected in HEK293 cells using d-erythro-sphingosine as substrate by [gamma32P]-ATP based assay
T2 sequence (Q9NRA0 whole entry): T1 sequence (whole entry)

[4] = molecular target: Sphingosine kinase 1 (Homo sapiens, UniProt Q9NYA1); experiment: Inhibition of recombinant human Flag-tagged SphK1 transfected in HEK293 cells using d-erythro-sphingosine as substrate by [gamma32P]-ATP based assay
Sphingosine kinase 1, sequence (Q9NYA1 whole entry, the tested form may be a part): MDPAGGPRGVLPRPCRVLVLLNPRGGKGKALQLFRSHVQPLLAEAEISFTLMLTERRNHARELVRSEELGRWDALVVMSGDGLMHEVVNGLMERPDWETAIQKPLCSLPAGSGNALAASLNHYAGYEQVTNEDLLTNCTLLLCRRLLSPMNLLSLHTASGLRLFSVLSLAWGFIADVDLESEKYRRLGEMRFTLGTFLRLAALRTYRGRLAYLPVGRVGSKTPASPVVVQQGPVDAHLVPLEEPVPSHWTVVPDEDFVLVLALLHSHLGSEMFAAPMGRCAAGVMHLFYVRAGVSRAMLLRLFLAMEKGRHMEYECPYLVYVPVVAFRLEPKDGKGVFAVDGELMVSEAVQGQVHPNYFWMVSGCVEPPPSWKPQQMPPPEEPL

[5] = molecular target: T2, Sphingosine kinase 2; experiment: Inhibition of recombinant human N-terminal His-tagged SphK2 (2 to 654 residues) expressed in baculovirus infected Sf21 cells using d-erythro-sphingosine as substrate incubated for 1 hr by ADP-Glo assay

SMILES | inhibition [2] | IC50 [5] | inhibition [1] | also measured
N=C(N)N1CCC[C@H]1Cc1nc(-c2ccc(Cn3cc(-c4ccccc4)nn3)cc2)no1 | > 50% |  | Active | 
Cc1ccc(S(=O)(=O)Nc2cccc(/C=N/c3ccccc3NS(=O)(=O)c3ccc(C)cc3)c2)cc1 |  |  |  | Ki [3]: 6900 nM; Ki [4]: 27000 nM
Cn1cc(-c2cn(Cc3ccc(-c4noc(C5(C(=N)N)CC5)n4)cc3)nn2)cn1 | > 50% |  | Active | 
N=C(N)C1(c2nc(-c3ccc(Cn4cc(-c5ccccc5)nn4)cc3)no2)CC1 | > 50% |  | Active | 
N=C(N)C1(c2nc(-c3ccc(Cn4cc(C5CC5)nn4)cc3)no2)CC1 | > 50% |  |  | 
O=C(NCc1ccncc1)C12CC3CC(C1)CC(c1ccc(Cl)cc1)(C3)C2 [ABC-294640] |  |  |  | inhibition at 125 µM [1]: 50%
N=C(N)N1CCC[C@H]1Cc1nc(-c2ccc(Cn3cc(-c4ccccn4)nn3)cc2)no1 | > 50% |  |  | 
N=C(N)N1CCC[C@H]1c1nc(-c2ccc(Cn3cc(-c4ccccc4)nn3)cc2)no1 | > 50% |  |  | 
Cn1cc(-c2cn(Cc3ccc(-c4noc(C[C@@H]5CCCN5C(=N)N)n4)cc3)nn2)cn1 | > 50% |  |  | 
N=C(N)N1CCC[C@H]1Cc1nc(-c2ccc(Nc3nc(-c4cccc(C(F)(F)F)c4)cs3)cc2)no1 | > 50% | 280 nM |  | 
N=C(N)N1CCC[C@H]1Cc1nc(-c2ccc(Cn3cc(-c4ccc(C(F)(F)F)cc4)nn3)cc2)no1 |  |  | Active | 

Second part, led by results:

inhibition [2] | IC50 [5] | SMILES | inhibition [1] | also measured
> 50% |  | COc1ccc(-c2cn(Cc3ccc(-c4noc(C[C@@H]5CCCN5C(=N)N)n4)cc3)nn2)cc1 | Active | 
> 50% | 687 nM | N=C(N)N1CCC[C@H]1c1nc(-c2ccc(Cn3cc(-c4cccs4)nn3)cc2)no1 |  | 
> 50% | 248 nM | N=C(N)N1CCC[C@H]1c1nc(-c2ccc(Cn3cc(C4CC4)nn3)cc2)no1 |  | 
> 50% | 254 nM | CCCCc1cn(Cc2ccc(-c3noc([C@@H]4CCCN4C(=N)N)n3)cc2)nn1 |  | 
> 50% | 391 nM | N=C(N)N1CCC[C@H]1c1nc(-c2ccc(Cn3cc(-c4ccc(F)cc4)nn3)cc2)no1 |  | 
> 50% | 266 nM | COc1ccc(-c2cn(Cc3ccc(-c4noc([C@@H]5CCCN5C(=N)N)n4)cc3)nn2)cc1 | Active | 
> 50% | 359 nM | N=C(N)N1CCC[C@H]1c1nc(-c2ccc(Cn3cc(-c4ccc(C(F)(F)F)cc4)nn3)cc2)no1 | Active | 
> 50% |  | N=C(N)N1CCC[C@H]1c1nc(-c2ccc(Cn3cc(-c4ccccn4)nn3)cc2)no1 |  | 
